According to PMC9526468 (Thyroid, 2022):

Tests used:
Test in all cases: radiolabelled iodothyronine uptake inhibition in transfected COS1 cells
Assay type in all cases: cell-based
[1] = target: T1, OATP1A2 (Human (h) OATP1A2) (Homo sapiens, UniProt P46721)
T1 sequence (P46721 1-670): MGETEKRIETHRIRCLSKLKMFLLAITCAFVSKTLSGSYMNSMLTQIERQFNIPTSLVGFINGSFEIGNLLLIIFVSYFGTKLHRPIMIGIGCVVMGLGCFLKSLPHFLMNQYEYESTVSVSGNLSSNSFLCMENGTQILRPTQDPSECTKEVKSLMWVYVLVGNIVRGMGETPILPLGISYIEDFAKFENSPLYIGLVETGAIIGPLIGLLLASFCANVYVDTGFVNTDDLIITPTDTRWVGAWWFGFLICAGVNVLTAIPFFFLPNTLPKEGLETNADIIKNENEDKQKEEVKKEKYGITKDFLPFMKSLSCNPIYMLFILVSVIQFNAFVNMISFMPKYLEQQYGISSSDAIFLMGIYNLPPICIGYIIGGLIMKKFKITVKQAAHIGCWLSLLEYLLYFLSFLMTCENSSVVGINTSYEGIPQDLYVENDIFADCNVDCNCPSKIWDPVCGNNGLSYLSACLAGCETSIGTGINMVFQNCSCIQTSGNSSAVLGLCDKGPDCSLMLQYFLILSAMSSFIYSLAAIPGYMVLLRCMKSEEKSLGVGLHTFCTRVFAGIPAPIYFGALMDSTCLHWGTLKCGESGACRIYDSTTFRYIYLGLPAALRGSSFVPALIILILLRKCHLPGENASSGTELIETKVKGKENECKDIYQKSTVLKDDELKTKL

MCT8 (hMCT8) = MCT8 (hMCT8) (Homo sapiens, UniProt P36021)
MCT10 (hMCT10) = target: T2, MCT10 (hMCT10) (Homo sapiens, UniProt Q8TF71)
T2 sequence (Q8TF71 1-515): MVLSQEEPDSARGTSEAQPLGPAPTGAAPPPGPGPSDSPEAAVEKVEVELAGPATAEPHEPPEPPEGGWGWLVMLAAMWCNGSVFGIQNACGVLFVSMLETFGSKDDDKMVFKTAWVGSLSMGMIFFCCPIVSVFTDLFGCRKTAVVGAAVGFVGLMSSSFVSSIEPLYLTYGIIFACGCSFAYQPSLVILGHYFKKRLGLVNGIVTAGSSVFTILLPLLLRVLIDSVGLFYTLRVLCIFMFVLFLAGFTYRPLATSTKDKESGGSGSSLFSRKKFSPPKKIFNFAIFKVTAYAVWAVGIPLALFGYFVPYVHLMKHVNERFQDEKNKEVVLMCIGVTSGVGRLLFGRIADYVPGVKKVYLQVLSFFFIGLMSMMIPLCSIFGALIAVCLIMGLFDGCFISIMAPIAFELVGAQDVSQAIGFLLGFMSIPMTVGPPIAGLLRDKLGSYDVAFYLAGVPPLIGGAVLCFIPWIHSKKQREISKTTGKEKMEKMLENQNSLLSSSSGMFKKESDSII

[2] = target: T3, LAT2 (hSLC7A8, cotransfected with hSLC3A2) (Homo sapiens, UniProt Q9UHI5)
T3 sequence (Q9UHI5 1-535): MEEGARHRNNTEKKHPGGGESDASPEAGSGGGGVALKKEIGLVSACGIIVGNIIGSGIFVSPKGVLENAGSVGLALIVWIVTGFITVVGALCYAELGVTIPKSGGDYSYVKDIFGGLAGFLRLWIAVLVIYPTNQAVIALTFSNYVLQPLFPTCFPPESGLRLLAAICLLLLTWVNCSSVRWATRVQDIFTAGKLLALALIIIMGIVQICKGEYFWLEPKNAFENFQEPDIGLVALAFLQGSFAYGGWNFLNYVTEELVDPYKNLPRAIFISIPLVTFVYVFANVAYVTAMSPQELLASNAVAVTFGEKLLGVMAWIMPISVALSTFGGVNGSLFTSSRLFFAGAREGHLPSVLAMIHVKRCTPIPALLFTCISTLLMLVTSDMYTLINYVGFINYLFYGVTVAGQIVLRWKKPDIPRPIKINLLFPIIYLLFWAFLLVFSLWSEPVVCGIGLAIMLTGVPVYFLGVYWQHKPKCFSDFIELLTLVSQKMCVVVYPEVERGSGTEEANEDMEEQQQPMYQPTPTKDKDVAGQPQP
T3 sequence (P08195 2-529 partner): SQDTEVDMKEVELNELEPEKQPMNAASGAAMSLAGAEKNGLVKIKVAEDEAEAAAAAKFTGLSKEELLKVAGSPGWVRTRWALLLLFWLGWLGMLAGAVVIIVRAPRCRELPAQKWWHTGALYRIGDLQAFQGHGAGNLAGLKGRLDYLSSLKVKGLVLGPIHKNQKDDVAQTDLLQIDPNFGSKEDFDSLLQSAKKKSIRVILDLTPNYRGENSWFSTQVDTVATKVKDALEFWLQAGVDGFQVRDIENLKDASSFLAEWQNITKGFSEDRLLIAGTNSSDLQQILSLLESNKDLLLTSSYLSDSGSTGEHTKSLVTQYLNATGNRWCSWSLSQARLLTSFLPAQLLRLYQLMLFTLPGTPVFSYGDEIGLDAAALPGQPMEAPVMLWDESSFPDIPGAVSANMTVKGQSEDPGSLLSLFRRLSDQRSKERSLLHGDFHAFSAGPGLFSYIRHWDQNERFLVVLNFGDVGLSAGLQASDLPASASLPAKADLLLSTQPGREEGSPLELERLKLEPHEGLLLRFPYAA
In short: (§1)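 COS1 cells cotransfected with 100 ng transporter vector, 100 ng hSLC3A2 (4F2 heavy chain), and 50 ng hCRYM to limit efflux; empty vector served as control. At 48 h post-transfection, cells were washed in BSA-free DPBS+Ca²⁺/Mg²⁺/0.1% glucose. They were then incubated at 37°C with 1 nM 3,3′-T2 plus [¹²⁵I]-3,3′-T2 (5 × 10⁴ cpm) and increasing inhibitor concentrations or vehicle. Finally, cells were rinsed, lysed in 0.1 N NaOH, and gamma-counted.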

[3] = target: LAT1 (hSLC7A5, cotransfected with hSLC3A2) (Homo sapiens, UniProt Q01650)
In short: as §1

Chain of MCT8 (hMCT8) (P36021 2-539): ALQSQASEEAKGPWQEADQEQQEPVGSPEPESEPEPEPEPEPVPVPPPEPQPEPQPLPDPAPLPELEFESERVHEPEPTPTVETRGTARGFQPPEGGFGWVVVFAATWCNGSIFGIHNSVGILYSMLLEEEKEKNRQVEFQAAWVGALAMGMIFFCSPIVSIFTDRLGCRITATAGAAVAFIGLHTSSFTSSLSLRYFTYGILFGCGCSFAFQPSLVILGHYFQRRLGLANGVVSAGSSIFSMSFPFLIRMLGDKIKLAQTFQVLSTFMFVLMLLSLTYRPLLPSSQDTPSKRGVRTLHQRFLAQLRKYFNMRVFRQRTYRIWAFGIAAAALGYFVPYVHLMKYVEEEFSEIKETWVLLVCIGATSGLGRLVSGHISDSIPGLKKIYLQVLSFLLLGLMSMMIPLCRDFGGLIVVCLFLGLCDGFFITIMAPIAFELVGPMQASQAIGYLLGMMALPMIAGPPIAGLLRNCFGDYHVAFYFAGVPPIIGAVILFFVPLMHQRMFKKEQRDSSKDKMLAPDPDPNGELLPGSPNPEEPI
Chain of LAT1 (hSLC7A5, cotransfected with hSLC3A2) (Q01650 whole entry, one chain of several): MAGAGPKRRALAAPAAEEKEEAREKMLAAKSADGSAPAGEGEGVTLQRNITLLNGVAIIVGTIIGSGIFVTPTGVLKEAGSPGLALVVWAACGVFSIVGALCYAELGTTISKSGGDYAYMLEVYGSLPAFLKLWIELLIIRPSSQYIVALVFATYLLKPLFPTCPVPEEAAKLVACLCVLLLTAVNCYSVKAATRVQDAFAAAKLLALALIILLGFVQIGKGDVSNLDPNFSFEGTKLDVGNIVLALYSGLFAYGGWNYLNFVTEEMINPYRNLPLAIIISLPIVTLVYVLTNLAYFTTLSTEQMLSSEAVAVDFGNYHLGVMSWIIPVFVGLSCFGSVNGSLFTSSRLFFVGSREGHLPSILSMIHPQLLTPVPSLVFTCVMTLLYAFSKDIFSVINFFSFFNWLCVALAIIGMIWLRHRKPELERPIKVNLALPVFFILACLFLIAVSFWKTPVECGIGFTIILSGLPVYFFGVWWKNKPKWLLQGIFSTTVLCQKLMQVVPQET

IC50 [1]	IC50 (MCT8 (hMCT8))	IC50 (MCT10 (hMCT10))	Compound	also measured
		> 10000 µM	N[C@@H](Cc1c[nH]c2ccccc12)C(=O)O [L-tryptophan]	
50 µM			CO[C@H]1/C=C/O[C@@]2(C)Oc3c(C)c(O)c4c(O)c(c(/C=N/N5CCN(C)CC5)c(O)c4c3C2=O)NC(=O)/C(C)=C\C=C\[C@H](C)[C@H](O)[C@@H](C)[C@@H](O)[C@@H](C)[C@H](OC(C)=O)[C@@H]1C [Rifampicin]	

The next lines start with the compound.

Compound	IC50 [1]	IC50 (MCT8 (hMCT8))	IC50 (MCT10 (hMCT10))	also measured
COc1ccc(CCN(C)CCCC(C#N)(c2ccc(OC)c(OC)c2)C(C)C)cc1OC (stereo not shown) [Verapamil]	1.5 µM	~100 µM	> 100 µM	
NC1(C(=O)O)CC2CCC1C2 (stereo not shown) [BCH, 2-Amino-2-norbornanecarboxylic acid]				IC50 [2]: ~100 µM; IC50 [3]: 146 µM
C[C@@H]1O[C@@H](O[C@H]2[C@H](Oc3cc(O)c4c(c3)O[C@H](c3ccc(O)cc3)CC4=O)O[C@H](CO)[C@@H](O)[C@@H]2O)[C@H](O)[C@H](O)[C@H]1O [Naringin]	23 µM			
COc1cc([C@@H]2Oc3c(O)cc([C@H]4Oc5cc(O)cc(O)c5C(=O)[C@@H]4O)cc3[C@H]2CO)ccc1O [Silychristin]	> 10 µM	0.12 µM		
